Test results reported in ChEMBL document CHEMBL2407007, “Exploring the space of histidine containing dipeptides in search of novel efficient RCS sequestering agents” (Eur J Med Chem, 2013).
Residues, ends and D or L forms follow the SMILES beside them.

How the values were obtained:
[1] = Selectivity ratio of antioxidant activity assessed as HNE quenching to antioxidant activity assessed as PYR quenching
Summary of the method: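 Ratio of % HNE quenched to % pyridoxal quenched. Both measured after 180 min incubation, with % consumption taken against blanks without compound.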

[2] = Antioxidant activity assessed as PYR quenching after 180 mins by HPLC analysis; type: functional; design: concentration or dose not given beside the values
Summary of the method: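 Pyridoxal used as the target aldehyde under the same incubation (180 min). Consumption determined by HPLC with fluorimetric detection. Expressed as % aldehyde consumed versus a blank incubated without compound.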

[3] = Antioxidant activity assessed as HNE quenching at 1 mM after 180 mins by HPLC analysis; type: functional
Summary of the method: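 HNE consumption measured with dipeptide at 1 mM in 10 mmol PBS pH 7.4, 180 min at 37 °C. Remaining HNE measured by reversed-phase HPLC with PDA detection at 224 nm. Column at 37 °C. Isocratic H2O/CH3CN/HCOOH 40/60/0.1. Result given as % aldehyde consumed relative to a blank without compound.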

[4] = Stability in human serum assessed as compound remaining at 50 uM after 30 mins by LC-MS analysis; type: ADME, cell-free; details: read-out: Stability

remaining at 0.5 h, 50 µM [4]	SMILES	Selectivity ratio [1]	Activity [2]	Activity [3]
	NC(=O)[C@H](Cc1cnc[nH]1)NC(=O)[C@@H](N)Cc1cnc[nH]1	1.35	7.86%	9.81%
	C[C@@H](O)[C@H](N)C(=O)N[C@@H](Cc1cnc[nH]1)C(N)=O	2.75	1.42%	3.9%
68%	NCCCC[C@H](N)C(=O)N[C@H](Cc1cnc[nH]1)C(N)=O	5.55	0.75%	4.16%
	COC(=O)[C@H](Cc1cnc[nH]1)NC(=O)[C@@H](N)CC(N)=O	9.59	1%	9.59%
	NC(=O)[C@@H](Cc1cnc[nH]1)NC(=O)[C@@H](N)CS	2.69	37.2%	100%
	COC(=O)[C@H](Cc1c[nH]cn1)NC(=O)[C@@H](N)Cc1c[nH]c2ccccc12	2.79	4.2%	11.7%
	COC(=O)[C@H](Cc1cnc[nH]1)NC(=O)[C@@H](N)CO	51.8	0.1%	5.18%
	COC(=O)[C@H](Cc1cnc[nH]1)NC(=O)[C@@H](N)Cc1cnc[nH]1	3.3	1.82%	6%
87.5%	COC(=O)[C@H](Cc1cnc[nH]1)NC(=O)[C@@H](N)CCCCN	16.7	1.87%	31.3%
	NC(=O)CC[C@H](N)C(=O)N[C@@H](Cc1cnc[nH]1)C(N)=O	3.54	2.65%	9.37%
	N=C(N)NCCC[C@H](N)C(=O)N[C@@H](Cc1cnc[nH]1)C(N)=O	30	0.26%	7.79%
	NC(=O)[C@H](Cc1cnc[nH]1)NC(=O)[C@@H](N)Cc1ccccc1	8.02	1.22%	9.79%
	COC(=O)[C@@H](Cc1cnc[nH]1)NC(=O)[C@@H](N)CCC(=O)O	18	0.73%	13.1%
	COC(=O)[C@@H](Cc1cnc[nH]1)NC(=O)[C@@H](N)CC(N)=O	8.33	1.14%	9.5%
67.7%	NCCCC[C@H](N)C(=O)N[C@@H](Cc1cnc[nH]1)C(N)=O	38.3	0.41%	15.7%
81.3%	NC(=O)CC[C@H](N)C(=O)N[C@H](Cc1cnc[nH]1)C(N)=O	9.4	1.57%	14.8%
	NCC(=O)N[C@@H](Cc1cnc[nH]1)C(=O)O (H-Gly-His-OH)	2.42	3.77%	9.11%
	NC(=O)[C@@H](Cc1cnc[nH]1)NC(=O)[C@@H](N)CC(=O)O	4.02	1.16%	5.98%
	CC[C@H](C)[C@H](N)C(=O)N[C@@H](Cc1cnc[nH]1)C(N)=O	3.51	2.02%	7.09%
	NC(=O)[C@@H](Cc1cnc[nH]1)NC(=O)[C@@H](N)Cc1c[nH]c2ccccc12	86.2	0.13%	11.2%
40.5%	COC(=O)[C@@H](Cc1cnc[nH]1)NC(=O)[C@@H](N)Cc1ccc(O)cc1	21.3	1.29%	27.4%

remaining at 0.5 h, 50 µM [4]	SMILES	Selectivity ratio [1]	Activity [2]	Activity [3]
	COC(=O)[C@@H](Cc1cnc[nH]1)NC(=O)[C@@H](N)CCSC	0.58	3.11%	1.81%
	COC(=O)[C@H](Cc1cnc[nH]1)NC(=O)[C@@H](N)C(C)C	5.71	0.87%	4.97%
	COC(=O)[C@@H](Cc1cnc[nH]1)NC(=O)[C@@H](N)CS	2.45	40.8%	100%
	COC(=O)[C@@H](Cc1cnc[nH]1)NC(=O)[C@@H](N)C(C)C	4.67	3.62%	16.9%
	NC(=O)[C@@H](Cc1cnc[nH]1)NC(=O)[C@@H](N)Cc1ccccc1	9.57	0.7%	6.7%
	NCCC(=O)N[C@@H](Cc1c[nH]cn1)C(=O)O	8.65	5.57%	48.2%
	COC(=O)[C@@H](Cc1cnc[nH]1)NC(=O)[C@@H](N)CO	2.84	2.08%	5.91%
	NC(=O)[C@H](Cc1cnc[nH]1)NC(=O)[C@@H](N)Cc1c[nH]c2ccccc12	6.01	1.86%	8.62%
	COC(=O)[C@H](Cc1cnc[nH]1)NC(=O)[C@@H](N)Cc1ccc(O)cc1	3.12	4.02%	12.5%
	NC(=O)[C@@H](Cc1cnc[nH]1)NC(=O)[C@@H](N)Cc1cnc[nH]1	1.26	7.28%	9.16%
	C[C@@H](O)[C@H](N)C(=O)N[C@H](Cc1cnc[nH]1)C(N)=O	1.83	6.62%	12.1%
	COC(=O)[C@H](Cc1cnc[nH]1)NC(=O)[C@@H](N)CCSC	0.07	2.61%	0.17%
	NC(=O)[C@H](Cc1cnc[nH]1)NC(=O)[C@@H](N)CS	3.61	27.7%	100%
	COC(=O)[C@H](Cc1cnc[nH]1)NC(=O)[C@@H](N)CS	3.96	25.3%	100%
	COC(=O)[C@@H](Cc1cnc[nH]1)NC(=O)[C@@H](N)Cc1cnc[nH]1	1.15	7.7%	8.86%
	COC(=O)[C@H](Cc1cnc[nH]1)NC(=O)[C@@H](N)CCC(=O)O	16.1	0.76%	12.2%
90.5%	COC(=O)[C@@H](Cc1cnc[nH]1)NC(=O)[C@@H](N)CCCCN	29.1	0.35%	10.2%
	COC(=O)[C@@H](Cc1cnc[nH]1)NC(=O)[C@@H](N)Cc1c[nH]c2ccccc12	3.24	5.81%	18.8%
	NC(=O)[C@H](Cc1cnc[nH]1)NC(=O)[C@@H](N)CC(=O)O	5.16	1.49%	5.99%
	CC[C@H](C)[C@H](N)C(=O)N[C@H](Cc1cnc[nH]1)C(N)=O	8.69	0.59%	5.13%
	N=C(N)NCCC[C@H](N)C(=O)N[C@H](Cc1cnc[nH]1)C(N)=O	27.9	0.43%	12%
